Measurements taken from ChEMBL document CHEMBL1123311, “Synthesis and antitumor and antiviral properties of 5-halo- and 5-(trifluoromethyl)-2'-deoxyuridine 3',5'-cyclic monophosphates and neutral triesters” (1986).
In brackets after ≈: the same amount, converted by molar mass.

Key:
[1] = tested on: Human alphaherpesvirus 2; assay: Evaluation of antiviral activity against Herpes simplex virus type 2 (HSV-2) strain 196.; type: functional
In short: (§1)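 Virus-induced cytopathogenicity scored in primary rabbit kidney cell cultures. Value is the minimum concentration reducing cytopathogenicity by 50%. Cytotoxicity on uninfected cells was read as the minimal concentration causing a microscopically detectable change in normal cell morphology, tested up to 400 μg/mL.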

[2] = tested on: Vaccinia virus; assay: Evaluation of antiviral activity against Vaccinia virus; type: functional; conditions: Orthopoxvirus vaccinia; in short: as §1
[3] = tested on: Human alphaherpesvirus 2; assay: Evaluation of antiviral activity against Herpes simplex virus type 2 (HSV-2) strain G; type: functional; in short: as §1
[4] = tested on: Human alphaherpesvirus 2; assay: Evaluation of antiviral activity against Herpes simplex virus type 2 (HSV-2) strain Lyons; type: functional; in short: as §1
[5] = tested on: Human alphaherpesvirus 1; assay: Evaluation of antiviral activity against Herpes simplex virus type 1 (HSV-1) strain KOS.; type: functional; in short: as §1
[6] = species on record: Homo sapiens; assay: Evaluation for antitumor activity against human lymphoblast Raji cells; type: functional; conditions: Homo sapiens, Raji; read-out: ID50 (the source's name)
[7] = tested on: Human alphaherpesvirus 1; assay: Evaluation of antiviral activity against Herpes simplex virus type 1 (HSV-1) strain F; type: functional; in short: as §1
[8] = tested on: L1210; assay: Evaluation of antitumor activity against mutant murine leukemia L1210 cells; type: functional; conditions: Mus musculus, read-out: ID50 (the source's name)
In short: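 Proliferation of mutant murine leukemia L1210/BdUrd cells, selected from parental L1210/0 for growth in 260 μg/mL 5-bromo-2'-deoxyuridine. Value is the dose inhibiting proliferation by 50%.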

[9] = tested on: Vesicular stomatitis virus; assay: Evaluation of antiviral activity against Vesicular stomatitis virus.; type: functional; in short: as §1
[10] = tested on: L1210; assay: Evaluation of cytostatic activity by using antitumor assays against murine leukemia L1210 cells; type: functional; conditions: Mus musculus, read-out: ID50 (the source's name)
[11] = tested on: Raji; assay: Evaluation of antitumor activity against thymidine kinase deficient Raji cell line; type: functional; conditions: Homo sapiens, read-out: ID50 (the source's name)
[12] = tested on: Human alphaherpesvirus 1; assay: Evaluation of antiviral activity against Herpes simplex virus type 1 (HSV-1) strain McIntyre; type: functional; in short: as §1
[13] = target: Thymidylate synthase (Mus musculus) (UniProt P07607); assay: Compound was evaluated for the inhibition of L1210 Thymidylate synthase
In short: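 Thymidylate (dTMP) synthetase inhibition measured with a partially purified extract of L1210 cells as the enzyme source.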

[14] = target: Thymidylate synthase (Mus musculus) (UniProt P07607)

Thymidylate synthase (Mus musculus), sequence (P07607 whole entry, looked up): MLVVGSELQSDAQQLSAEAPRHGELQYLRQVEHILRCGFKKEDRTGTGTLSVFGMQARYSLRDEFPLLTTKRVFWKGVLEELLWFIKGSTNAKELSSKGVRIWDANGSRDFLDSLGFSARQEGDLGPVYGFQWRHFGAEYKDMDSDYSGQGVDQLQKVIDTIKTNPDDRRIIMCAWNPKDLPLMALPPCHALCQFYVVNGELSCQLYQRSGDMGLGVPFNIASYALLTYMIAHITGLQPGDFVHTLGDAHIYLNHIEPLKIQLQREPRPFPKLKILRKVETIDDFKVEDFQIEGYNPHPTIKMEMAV

Structure (SMILES)	MIC50 [1]	MIC50 [2]	MIC50 [3]	MIC50 [4]	MIC50 [5]	IC50 [6]	MIC50 [7]	IC50 [8]	MIC50 [9]	IC50 [10]	IC50 [11]	MIC50 [12]	Ki/Km [13]	Ki/Km [14]
O=c1[nH]c(=O)n([C@H]2C[C@H](O)[C@@H](CO)O2)cc1Br [BROXURIDINE]	0.2 µg/mL (≈ 0.651 µM)	0.07 µg/mL (≈ 0.228 µM)	0.2 µg/mL (≈ 0.651 µM)	0.07 µg/mL (≈ 0.228 µM)	0.2 µg/mL (≈ 0.651 µM)	17.5 µg/mL (≈ 57 µM)	0.2 µg/mL (≈ 0.651 µM)	> 1000 µg/mL	> 400 µg/mL	33.8 µg/mL (≈ 110 µM)	> 1000 µg/mL	0.2 µg/mL (≈ 0.651 µM)		
COP1(=O)OC[C@H]2O[C@@H](n3cc(Br)c(=O)[nH]c3=O)C[C@@H]2O1 (some centres not stated)	> 200 µg/mL	10 µg/mL (≈ 26.1 µM)	> 200 µg/mL	70 µg/mL (≈ 183 µM)	> 200 µg/mL	> 100 µg/mL	> 200 µg/mL	> 100 µg/mL	> 200 µg/mL	> 100 µg/mL	> 100 µg/mL	> 200 µg/mL		
O=c1[nH]c(=O)n([C@H]2C[C@H](O)[C@@H](CO)O2)cc1/C=C/Br [BRIVUDINE]	70 µg/mL (≈ 210 µM)	4 µg/mL (≈ 12 µM)	4 µg/mL (≈ 12 µM)	7 µg/mL (≈ 21 µM)	0.02 µg/mL (≈ 0.06 µM)		0.02 µg/mL (≈ 0.06 µM)		> 400 µg/mL			0.07 µg/mL (≈ 0.21 µM)		
O=c1[nH]c(=O)n([C@H]2C[C@H](O)[C@@H](CO)O2)cc1Cl [CHLORODEOXYURIDINE]	2 µg/mL (≈ 7.61 µM)	0.2 µg/mL (≈ 0.761 µM)	1 µg/mL (≈ 3.81 µM)	2 µg/mL (≈ 7.61 µM)	2 µg/mL (≈ 7.61 µM)	8.54 µg/mL (≈ 32.5 µM)	0.7 µg/mL (≈ 2.67 µM)	339 µg/mL (≈ 1290 µM)	> 400 µg/mL	21.3 µg/mL (≈ 81.1 µM)	> 1000 µg/mL	2 µg/mL (≈ 7.61 µM)		
N.O=c1[nH]c(=O)n([C@H]2C[C@@H]3O[PH](O)(O)OC[C@H]3O2)cc1C(F)(F)F	40 µg/mL	0.4 µg/mL	10 µg/mL	10 µg/mL	10 µg/mL	1.81 µg/mL	20 µg/mL	22 µg/mL	> 400 µg/mL	0.116 µg/mL	≥ 500 µg/mL	10 µg/mL	30.4	
O=c1[nH]c(=O)n([C@H]2C[C@H](O)[C@@H](CO)O2)cc1C(F)(F)F [TRIFLURIDINE]	1 µg/mL (≈ 3.38 µM)	0.2 µg/mL (≈ 0.675 µM)	0.6 µg/mL (≈ 2.03 µM)	1 µg/mL (≈ 3.38 µM)	0.7 µg/mL (≈ 2.36 µM)	0.15 µg/mL (≈ 0.506 µM)	0.7 µg/mL (≈ 2.36 µM)	47 µg/mL (≈ 159 µM)	> 40 µg/mL	0.006 µg/mL (≈ 0.0203 µM)	180 µg/mL (≈ 608 µM)	0.7 µg/mL (≈ 2.36 µM)		
O=c1[nH]c(=O)n([C@H]2C[C@H](O)[C@@H](COP(=O)(O)O)O2)cc1I	0.7 µg/mL (≈ 1.61 µM)	0.2 µg/mL (≈ 0.461 µM)	0.4 µg/mL (≈ 0.921 µM)	0.2 µg/mL (≈ 0.461 µM)	0.2 µg/mL (≈ 0.461 µM)	6.8 µg/mL (≈ 15.7 µM)	0.4 µg/mL (≈ 0.921 µM)	> 500 µg/mL	> 400 µg/mL	31 µg/mL (≈ 71.4 µM)	> 500 µg/mL	0.2 µg/mL (≈ 0.461 µM)		3.54
O=c1[nH]c(=O)n([C@H]2C[C@H](O)[C@@H](COP(=O)(O)O)O2)cc1C(F)(F)F	0.7 µg/mL (≈ 1.86 µM)	0.2 µg/mL (≈ 0.532 µM)	0.7 µg/mL (≈ 1.86 µM)	0.6 µg/mL (≈ 1.59 µM)	0.7 µg/mL (≈ 1.86 µM)	0.169 µg/mL (≈ 0.449 µM)	0.7 µg/mL (≈ 1.86 µM)	38 µg/mL (≈ 101 µM)	> 400 µg/mL	0.017 µg/mL (≈ 0.0452 µM)	212 µg/mL (≈ 564 µM)	0.4 µg/mL (≈ 1.06 µM)	0.061	
O=c1[nH]c(=O)n([C@H]2C[C@H](O)[C@@H](CO)O2)cc1F [FLOXURIDINE]	150 µg/mL (≈ 609 µM)	0.1 µg/mL (≈ 0.406 µM)	8 µg/mL (≈ 32.5 µM)	10 µg/mL (≈ 40.6 µM)	6 µg/mL (≈ 24.4 µM)	0.004 µg/mL (≈ 0.0162 µM)	8 µg/mL (≈ 32.5 µM)	1.8 µg/mL (≈ 7.31 µM)	> 200 µg/mL	0.02 µg/mL (≈ 0.0812 µM)	1.55 µg/mL (≈ 6.3 µM)	4 µg/mL (≈ 16.2 µM)		
